Screening data (PubChem)
TRPC6 act – activators of mouse TRPC6 channel; Q61143; HEK293-TRPC6 membrane potential dye fluorescence; hits give high values; B-score at 10 µM; actives 0.13% (n = 310,000); AID 2550;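 active = B-score of the integrated fluorescence ratio above library mean plus 3 SD, and starting fluorescence ratio within library mean plus 5 SD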;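 note: higher score means more depolarization so channel activation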
Target sequence (Q61143 whole entry, looked up): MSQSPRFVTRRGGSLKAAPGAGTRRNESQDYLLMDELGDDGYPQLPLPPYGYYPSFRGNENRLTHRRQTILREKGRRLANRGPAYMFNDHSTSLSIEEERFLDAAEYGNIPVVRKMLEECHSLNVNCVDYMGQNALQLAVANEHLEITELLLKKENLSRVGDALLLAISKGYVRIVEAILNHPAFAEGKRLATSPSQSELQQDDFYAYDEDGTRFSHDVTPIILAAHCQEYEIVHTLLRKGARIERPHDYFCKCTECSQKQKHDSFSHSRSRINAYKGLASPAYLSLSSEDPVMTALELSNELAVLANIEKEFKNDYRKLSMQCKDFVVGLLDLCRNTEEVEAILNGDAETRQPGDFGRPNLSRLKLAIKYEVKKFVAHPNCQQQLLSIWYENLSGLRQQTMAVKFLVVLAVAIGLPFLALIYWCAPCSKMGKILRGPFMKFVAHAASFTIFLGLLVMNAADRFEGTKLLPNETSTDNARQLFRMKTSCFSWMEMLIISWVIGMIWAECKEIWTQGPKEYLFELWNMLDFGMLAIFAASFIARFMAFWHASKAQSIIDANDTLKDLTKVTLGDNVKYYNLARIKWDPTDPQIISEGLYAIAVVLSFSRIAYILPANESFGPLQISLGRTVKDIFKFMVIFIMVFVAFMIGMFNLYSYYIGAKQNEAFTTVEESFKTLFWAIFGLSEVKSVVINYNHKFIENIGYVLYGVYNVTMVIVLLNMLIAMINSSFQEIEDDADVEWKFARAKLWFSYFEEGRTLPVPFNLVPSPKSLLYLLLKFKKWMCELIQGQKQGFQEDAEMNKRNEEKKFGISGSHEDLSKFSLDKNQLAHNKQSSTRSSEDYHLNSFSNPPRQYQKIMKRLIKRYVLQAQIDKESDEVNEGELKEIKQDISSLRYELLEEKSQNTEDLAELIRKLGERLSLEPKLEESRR
TRPC6 inh – blocks the mouse TRPC6 cation channel; Q61143; HEK293-TRPC6, membrane potential dye, ACh-evoked depolarization; hits give low values; B-score at 10 µM; actives 1.1% (n = 310,000); AID 2553;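 active = B-score under library mean minus 3 SD, initial fluorescence not abnormally high, positive integrated signal ratio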;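 note: B-score derived from integrated fluorescence ratio over the kinetic read; more negative B-score means stronger inhibition of depolarization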
TRPC4 inh – inhibitors of mouse TRPC4 channel. HEK293 TRPC4beta/mu-opioid, DAMGO-evoked Fluo4 calcium flux; hits give low values. B-score at 10 µM. actives 0.39% (n = 300,000). AID 2247;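 active = B-score over 3 SD under the library average, no early fluorescence shift, positive overall ratio signal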
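Material: HEK293 cells with stable TRPC4beta plus mu-opioid receptor expression / Probe or stimulus: DAMGO in two steps, submaximal then maximal / Compound: single concentration per test compound / Technique: kinetic Fluo4 fluorescence imaging of calcium influx / Read-out: per-well B score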
TRPC4 act – TRPC4 (mouse) channel activation; HEK293 TRPC4beta/mu-opioid, Fluo4 calcium fluorescence; hits give high values; Q9QUQ5; B-score at 10 µM; actives 0.49% (n = 310,000);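 active = B-score above 5 SD of library B-scores, and initial fluorescence ratio not above library mean plus 5 SD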;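 note: positive B-score marks a calcium rise read as TRPC4 activation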
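Technique: kinetic Fluo4 calcium fluorescence; Test system: TRPC4beta and mu-opioid receptor HEK293 stable cells; Measure: B-scored integrated calcium fluorescence ratio; Benchmarks: low control buffer alone, high control maximal DAMGO; Schedule: 45 min room-temperature Fluo4 loading, 110 s read.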
TRPC4 PAM – TRPC4 (mouse) allosteric potentiation | Q9QUQ5 | HEK293 TRPC4beta/mu-opioid, DAMGO EC20, Fluo-4 Ca2+ flux; hits give high values | actives 0.42% (n = 310,000) | B-score at 10 µM | AID 2227;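 active = B-score of calcium response area above 5 SD of library B-scores, with initial fluorescence ratio within 5 SD of library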;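 note: B-score of integrated fluorescence ratio over time as area under calcium response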
HEK293 TRPC6 ctr – checks TRPC6 modulator effects in parental HEK293 cells. membrane potential signal change, % at 10 µM. membrane potential dye fluorescence. shares compounds with TRPC6 inh. AID 488924. actives 51% (n = 2,400);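 active = membrane potential signal moves up or down beyond 5 SD from buffer-only wells, on both duplicate plates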
HEK293 MPD ctr 2 – second check of TRPC6 modulator effects in parental HEK293 cells. shares compounds with TRPC6 inh. membrane potential dye fluorescence; after compound, maximal acetylcholine stimulation. AID 488926. inhibition, % at 10 µM. actives 14% (n = 2,400);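 active = membrane potential signal drops by more than 5 SD from the mean control signal, in both duplicate plates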;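 note: plate controls were acetylcholine ECmax control wells for no effect and buffer only wells for full effect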
TRPC4/MOR mod – mouse TRPC4 off-target activity of TRPC6 modulators. shares compounds with TRPC6 inh. HEK293 TRPC4/mu-opioid, membrane potential fluorescence. percent change from control (negative = decrease, positive = increase), % at 10 µM. actives 69% (n = 2,400);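 active = membrane potential signal moved up or down beyond 5 SD of buffer control wells, in both duplicate plates, actives on both sides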;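 note: plate controls were assay buffer wells for no effect and DAMGO maximal-effect wells for full effect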
TRPC4 ctr inh 2 – second check of whether TRPC6 modulators also affect mouse TRPC4; shares compounds with TRPC6 inh; HEK293 TRPC4/mu-opioid, membrane potential dye fluorescence; stimulated with maximal-effect DAMGO; inhibition, % at 10 µM; actives 55% (n = 2,400); AID 488928;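 active = drop in membrane potential signal beyond 5 SD of the control wells in both duplicate plates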;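 note: TRPC4 counter screen for TRPC6 hits run under conditions tuned for TRPC6 not TRPC4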
TRPC6 inh conf – confirmation of mouse TRPC6 inhibitors. shares compounds with TRPC6 inh. HEK293-TRPC6, membrane potential dye, ACh-evoked depolarization. inhibition, % at 10 µM. actives 43% (n = 3,300). AID 488960;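 active = fluorescence ratio falls more than 5 SD below the full-stimulation control mean, in both duplicate runs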;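 note: integrated fluorescence ratio of peak minus minimum over baseline after agonist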
TRPC6 act conf – confirmation of mouse TRPC6 activators; shares compounds with TRPC6 inh; HEK293-TRPC6 membrane potential dye fluorescence, FDSS; activation, % at 10 µM; actives 11% (n = 2,800);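 active = ratio signal rise beyond 5 SD above unstimulated control wells' mean, seen in both duplicate runs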;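 note: plate controls were buffer EC0 wells for no effect and acetylcholine ECmax response for full effect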
* marks the source's active call; other numbers are inactive results. An excerpt weighted towards active compounds, which were near 2.3% of everything screened.

For CC(=O)c1c(C)nc2ccccc2c1N the results were TRPC6 act inactive, TRPC6 inh -5.2*, TRPC4 inh inactive, TRPC4 act inactive, TRPC4 PAM inactive, HEK293 TRPC6 ctr -195%*, HEK293 MPD ctr 2 inactive, TRPC4/MOR mod -32%*, TRPC4 ctr inh 2 inactive, TRPC6 inh conf inactive and TRPC6 act conf inactive.
For CCN(CC)c1ccc(C2Nc3cccc4cccc(c34)N2)cc1 the results were TRPC6 act inactive, TRPC6 inh -5.5*, TRPC4 inh inactive, TRPC4 act inactive, TRPC4 PAM inactive, HEK293 TRPC6 ctr inactive, HEK293 MPD ctr 2 inactive, TRPC4/MOR mod inactive, TRPC4 ctr inh 2 inactive, TRPC6 inh conf inactive and TRPC6 act conf inactive.
For O=C1c2ccccc2C(=O)N1CCCc1nc(-c2ccccn2)no1 the results were TRPC6 act inactive, TRPC6 inh -5*, TRPC4 inh inactive, TRPC4 act inactive, TRPC4 PAM inactive, HEK293 TRPC6 ctr inactive, HEK293 MPD ctr 2 inactive, TRPC4/MOR mod inactive, TRPC4 ctr inh 2 inactive, TRPC6 inh conf inactive and TRPC6 act conf inactive.
O=C(O)CC1(CC(=O)Nc2ccccc2Br)CCCC1 was read as TRPC6 act inactive, TRPC6 inh inactive, TRPC4 inh inactive, TRPC4 act inactive and TRPC4 PAM inactive.
For CCC(C(=O)NC1CCCC1)N(C(=O)c1snc(C(N)=O)c1N)c1ccc(C)cc1C (stereo unspecified) the results were TRPC6 act inactive, TRPC6 inh inactive, TRPC4 inh inactive, TRPC4 act inactive and TRPC4 PAM inactive.
Screening CCCN1CCN(c2nc(-c3cccs3)nc3ccccc23)CC1 returned TRPC6 act inactive, TRPC6 inh -6.1*, TRPC4 inh inactive, TRPC4 act inactive, TRPC4 PAM inactive, HEK293 TRPC6 ctr -64%*, HEK293 MPD ctr 2 inactive, TRPC4/MOR mod -15%*, TRPC4 ctr inh 2 52%*, TRPC6 inh conf inactive and TRPC6 act conf inactive.
`COc1ccc(Nc2ccc(C(F)(F)F)cc2[N+](=O)[O-])cn1` gave TRPC6 act inactive, TRPC6 inh inactive, TRPC4 inh inactive, TRPC4 act inactive and TRPC4 PAM inactive.
For O=C(CNCc1ccccc1)Nc1cccc(Cl)c1Cl the results were TRPC6 act inactive, TRPC6 inh -6.2*, TRPC4 inh inactive, TRPC4 act inactive, TRPC4 PAM inactive, HEK293 TRPC6 ctr inactive, HEK293 MPD ctr 2 inactive, TRPC4/MOR mod 14%*, TRPC4 ctr inh 2 41%* and TRPC6 inh conf inactive.
CCCCCCC(=O)N1CCCC(c2nc(-c3cccc(OC)c3)no2)C1 (stereo unspecified) was read as TRPC6 act inactive, TRPC6 inh -5.9*, TRPC4 inh inactive, TRPC4 act inactive, TRPC4 PAM inactive, HEK293 TRPC6 ctr inactive, HEK293 MPD ctr 2 inactive, TRPC4/MOR mod 10%*, TRPC4 ctr inh 2 30%* and TRPC6 inh conf 64%*.
